From ChEMBL document CHEMBL4261486, “2-Arylaminobenzothiazole-arylpropenone conjugates as tubulin polymerization inhibitors” (Medchemcomm, 2017)
pIC50: −log10 of the molar value.

Tests used:
Assay type in all cases: functional, cell-based
[1] = test system: HeLa; assay: Antiproliferative activity against human HeLa cells after 48 hrs by sulforhodamine B assay
Method in brief: (§1)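 Cells grown in DMEM with 10% FBS at 37 °C under 5% CO2. Plated cells were allowed 24 h before drug, then exposed continuously for 48 h at 0.01, 0.1, 1, 10 and 100 μM. Monolayers were fixed with cold 10% TCA for 1 h at 4 °C and stained with 0.057% SRB in 1% acetic acid for 30 min. Bound dye was read at 510 nm. IC50 is the 50% growth-inhibitory concentration, using time-zero and control readings.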

[2] = test system: A549; assay: Antiproliferative activity against human A549 cells after 48 hrs by sulforhodamine B assay; settings: A549, 48 h; method in brief: as §1
[3] = test system: MIA PaCa-2; assay: Antiproliferative activity against human MIAPaCa2 cells after 48 hrs by sulforhodamine B assay; settings: MIA PaCa-2, 48 h; method in brief: as §1
[4] = test system: MDA-MB-231; assay: Antiproliferative activity against human MDA-MB-231 cells after 48 hrs by sulforhodamine B assay; settings: MDA-MB-231, 48 h; method in brief: as §1

pIC50 [1]	pIC50 [2]	pIC50 [3]	pIC50 [4]	Structure (SMILES)
4.79	4.84	4.66	5.51	COc1cc(OC)c2sc(-c3ccc(N/C=C\C(=O)c4ccc(OC)c(O)c4)c(C)c3)nc2c1
4.83	4.85	4.80	4.76	COc1cc(OC)c2sc(-c3ccc(N/C=C\C(=O)c4cc(OC)c(OC)c(OC)c4Br)c(C)c3)nc2c1
4.92	4.97	4.94	5.12	COc1cc(OC)c2sc(-c3ccc(N/C=C\C(=O)c4ccc(OC)c(O)c4)cc3)nc2c1
4.75	4.66	4.57	4.80	COc1cc(OC)c2sc(-c3ccc(N/C=C\C(=O)c4cc(OC)c(OC)c(OC)c4)cc3)nc2c1
5.10	5.22	4.83	4.96	COc1ccc2nc(-c3ccc(N/C=C\C(=O)c4cc(OC)c(OC)c(OC)c4Br)cc3)sc2c1
4.89	5.24	5.54	4.89	COc1cc(OC)c2sc(-c3ccc(N/C=C\C(=O)c4ccc(OC)c([N+](=O)[O-])c4)cc3)nc2c1
4.85	4.92	4.51	4.71	COc1ccc2nc(-c3ccc(N/C=C\C(=O)c4cc(OC)c(OC)c(OC)c4)cc3)sc2c1
4.96	4.63	4.64	4.89	COc1cc(C(=O)/C=C\Nc2ccc(-c3nc4cc(OC)c(OC)c(OC)c4s3)cc2C)cc(OC)c1OC
4.92	4.66	4.92	5.30	COc1ccc2nc(-c3ccc(N/C=C\C(=O)c4cc(OC)c(OC)c([N+](=O)[O-])c4)c(C)c3)sc2c1
4.75	4.87	4.63	4.75	COc1ccc2nc(-c3ccc(N/C=C\C(=O)c4ccc(OC)c([N+](=O)[O-])c4)cc3)sc2c1
4.84	4.99	4.61	5.14	COc1cc(C(=O)/C=C\Nc2ccc(-c3nc4cc(OC)c(OC)c(OC)c4s3)cc2C)c(Br)c(OC)c1OC
5.92	5.77	5.74	5.54	COc1ccc(C(=O)/C=C\Nc2ccc(-c3nc4cc(OC)c(OC)c(OC)c4s3)cc2C)cc1F
5.11	4.93	4.80	5.01	COc1cc(C(=O)/C=C\Nc2ccc(-c3nc4cc(OC)c(OC)c(OC)c4s3)cc2)cc([N+](=O)[O-])c1OC
4.72	4.89	4.90	5.51	COc1cc(OC)c2sc(-c3ccc(N/C=C\C(=O)c4cc(OC)c(OC)c([N+](=O)[O-])c4)cc3)nc2c1
4.92	4.74	4.77	4.85	COc1ccc2nc(-c3ccc(N/C=C\C(=O)c4ccc(OC)c(O)c4)c(C)c3)sc2c1
4.79	4.67	4.59	5.12	COc1ccc2nc(-c3ccc(N/C=C\C(=O)c4cc(OC)c(OC)c([N+](=O)[O-])c4)cc3)sc2c1
4.79	4.84	4.77	4.86	COc1cc(OC)c2sc(-c3ccc(N/C=C\C(=O)c4cc(OC)c(OC)c(OC)c4)c(C)c3)nc2c1

pIC50 [1]	pIC50 [2]	pIC50 [3]	pIC50 [4]	Structure (SMILES)
4.94	4.81	4.98	5.13	COc1cc(OC)c2sc(-c3ccc(N/C=C\C(=O)c4cc(OC)c(OC)c([N+](=O)[O-])c4)c(C)c3)nc2c1
5.14	4.81	4.71	4.78	COc1ccc(C(=O)/C=C\Nc2ccc(-c3nc4cc(OC)c(OC)c(OC)c4s3)cc2)cc1F
4.94	4.67	4.80	4.77	COc1ccc(C(=O)/C=C\Nc2ccc(-c3nc4cc(OC)c(OC)c(OC)c4s3)cc2)cc1[N+](=O)[O-]
4.94	4.81	4.81	4.91	COc1ccc(C(=O)/C=C\Nc2ccc(-c3nc4cc(OC)c(OC)c(OC)c4s3)cc2C)cc1O
5.18	4.87	4.63	4.81	COc1cc(C(=O)/C=C\Nc2ccc(-c3nc4cc(OC)c(OC)c(OC)c4s3)cc2)c(Br)c(OC)c1OC
5.03	4.92	4.86	4.97	COc1cc(OC)c2sc(-c3ccc(N/C=C\C(=O)c4ccc(OC)c([N+](=O)[O-])c4)c(C)c3)nc2c1
4.99	4.92	4.72	4.79	COc1cc(OC)c2sc(-c3ccc(N/C=C\C(=O)c4cc(OC)c(OC)c(OC)c4Br)cc3)nc2c1
5.28	4.81	4.54	4.78	COc1cc(C(=O)/C=C\Nc2ccc(-c3nc4cc(OC)c(OC)c(OC)c4s3)cc2)cc(OC)c1OC
4.87	5.19	4.63	5.03	COc1ccc2nc(-c3ccc(N/C=C\C(=O)c4cc(OC)c(OC)c(OC)c4Br)c(C)c3)sc2c1
4.83	4.82	4.79	4.88	COc1cc(OC)c2sc(-c3ccc(N/C=C\C(=O)c4ccc(OC)c(F)c4)c(C)c3)nc2c1
4.75	4.87	4.63	4.75	COc1ccc2nc(-c3ccc(N/C=C\C(=O)c4ccc(OC)c([N+](=O)[O-])c4)c(C)c3)sc2c1
4.79	4.96	5.00	4.77	COc1ccc2nc(-c3ccc(N/C=C\C(=O)c4cc(OC)c(OC)c(OC)c4)c(C)c3)sc2c1
5.14	5.28	5.37	5.17	COc1cc(OC)c2sc(-c3ccc(N/C=C\C(=O)c4ccc(OC)c(F)c4)cc3)nc2c1
5.16	4.89	4.66	4.72	COc1ccc2nc(-c3ccc(N/C=C\C(=O)c4ccc(OC)c(O)c4)cc3)sc2c1
4.87	5.04	4.63	4.91	COc1ccc(C(=O)/C=C\Nc2ccc(-c3nc4cc(OC)c(OC)c(OC)c4s3)cc2C)cc1[N+](=O)[O-]
4.88	4.76	4.66	4.89	COc1cc(C(=O)/C=C\Nc2ccc(-c3nc4cc(OC)c(OC)c(OC)c4s3)cc2C)cc([N+](=O)[O-])c1OC
4.85	4.64	4.48	4.74	COc1ccc(C(=O)/C=C\Nc2ccc(-c3nc4cc(OC)c(OC)c(OC)c4s3)cc2)cc1O
